ChEMBL document CHEMBL2424551, “Synthesis, in vitro evaluation and molecular modelling of naphthalimide analogue as anticancer agents” (2013)
Active and inactive are the calls of the source. The calls are words filed in the database; no cut-off is given here.

Columns and labels:
Assay type in all cases: functional
HCT-15 = assay: Growth inhibition of human HCT15 cells at 10 uM after 48 hrs by SRB assay; conditions: HCT-15, 48 h, read-out: GI
Summary of the method: (§1)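 Cells grown in RPMI 1640 with 5% FBS and 2 mM L-glutamine, plated at 5000–40,000 cells/well by doubling time and preincubated 24 h (37 °C, 5% CO2); a time-zero plate is TCA-fixed. Single dose added, then 48 h incubation. Fixed with cold TCA, stained with 0.4% SRB, dye solubilized in 10 mM Tris base, absorbance at 515 nm; percent growth vs time-zero and untreated control.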

NCI-H522 = assay: Growth inhibition of human NCI-H522 cells at 10 uM after 48 hrs by SRB assay; conditions: NCI-H522, 48 h, read-out: GI; summary of the method: as §1
NCI-H322M = assay: Growth inhibition of human NCI-H322M cells at 10 uM after 48 hrs by SRB assay; conditions: read-out: GI; summary of the method: as §1
NCI-H460 = assay: Growth inhibition of human NCI-H460 cells at 10 uM after 48 hrs by SRB assay; conditions: NCI-H460, 48 h, read-out: GI; summary of the method: as §1
NCI-H23 = assay: Growth inhibition of human NCI-H23 cells at 10 uM after 48 hrs by SRB assay; conditions: NCI-H23, 48 h, read-out: GI; summary of the method: as §1
HOP-92 = assay: Growth inhibition of human HOP92 cells at 10 uM after 48 hrs by SRB assay; conditions: HOP-92, 48 h, read-out: GI; summary of the method: as §1
HOP-62 = assay: Growth inhibition of human HOP62 cells at 10 uM after 48 hrs by SRB assay; conditions: HOP-62, 48 h, read-out: GI; summary of the method: as §1
SR = assay: Growth inhibition of human SR cells at 10 uM after 48 hrs by SRB assay; conditions: read-out: GI
Summary of the method: (§2)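 NCI 60-cell-line screen with a single 10 µM dose. Cells are grown in RPMI 1640 with 5% FBS and 2 mM L-glutamine, plated at 5000–40,000 cells/well according to doubling time, and preincubated 24 h at 37 °C, 5% CO2; time-zero plates are TCA-fixed at that point. Drug exposure is 48 h. Adherent cells are fixed with cold TCA, stained with 0.4% SRB in 1% acetic acid and read at 515 nm. Percent growth is calculated relative to time-zero and untreated controls and reported as GI%.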

MDA-MB-468 = assay: Growth inhibition of human MDA-MB-468 cells at 10 uM after 48 hrs by SRB assay; summary of the method: as §1
BT-549 = assay: Growth inhibition of human BT549 cells at 10 uM after 48 hrs by SRB assay; conditions: BT-549, 48 h, read-out: GI; summary of the method: as §1
Hs-578T = assay: Growth inhibition of human Hs578T cells at 10 uM after 48 hrs by SRB assay; conditions: read-out: GI; summary of the method: as §1
MCF7 = assay: Growth inhibition of human MCF7 cells at 10 uM after 48 hrs by SRB assay; conditions: MCF7, 48 h, read-out: GI; summary of the method: as §1
PC-3 = assay: Growth inhibition of human PC3 cells at 10 uM after 48 hrs by SRB assay; conditions: PC-3, 48 h, read-out: GI; summary of the method: as §1
DU-145 = assay: Growth inhibition of human DU145 cells at 10 uM after 48 hrs by SRB assay; conditions: DU-145, 48 h, read-out: GI; summary of the method: as §1
UO-31 = assay: Growth inhibition of human UO31 cells at 10 uM after 48 hrs by SRB assay; conditions: UO-31, 48 h, read-out: GI; summary of the method: as §2
RXF 393 = assay: Growth inhibition of human RXF393 cells at 10 uM after 48 hrs by SRB assay; conditions: RXF 393, 48 h, read-out: GI; summary of the method: as §1
SN12C = assay: Growth inhibition of human SN12C cells at 10 uM after 48 hrs by SRB assay; conditions: read-out: GI; summary of the method: as §2
A498 = assay: Growth inhibition of human A498 cells at 10 uM after 48 hrs by SRB assay; conditions: A498, 48 h, read-out: GI; summary of the method: as §1
ACHN = assay: Growth inhibition of human ACHN cells at 10 uM after 48 hrs by SRB assay; conditions: read-out: GI; summary of the method: as §1
CAKI-1 = assay: Growth inhibition of human Caki1 cells at 10 uM after 48 hrs by SRB assay; conditions: CAKI-1, 48 h, read-out: GI; summary of the method: as §1
786-0 = assay: Growth inhibition of human 786-0 cells at 10 uM after 48 hrs by SRB assay; conditions: 786-0, 48 h, read-out: GI; summary of the method: as §1
[1] = Growth inhibition of human NCI-ADR-RES cells at 10 uM after 48 hrs by SRB assay; conditions: read-out: GI; summary of the method: as §1
OVCAR-5 = assay: Growth inhibition of human OVCAR5 cells at 10 uM after 48 hrs by SRB assay; conditions: OVCAR-5, 48 h, read-out: GI; summary of the method: as §1
OVCAR-4 = assay: Growth inhibition of human OVCAR4 cells at 10 uM after 48 hrs by SRB assay; conditions: OVCAR-4, 48 h, read-out: GI; summary of the method: as §1
IGROV-1 = assay: Growth inhibition of human IGROV1 cells at 10 uM after 48 hrs by SRB assay; conditions: IGROV-1, 48 h, read-out: GI; summary of the method: as §1
UACC-62 = assay: Growth inhibition of human UACC62 cells at 10 uM after 48 hrs by SRB assay; conditions: UACC-62, 48 h, read-out: GI; summary of the method: as §2
SK-MEL-5 = assay: Growth inhibition of human SK-MEL-5 cells at 10 uM after 48 hrs by SRB assay; conditions: SK-MEL-5, 48 h, read-out: GI; summary of the method: as §1
SK-MEL-28 = assay: Growth inhibition of human SK-MEL-28 cells at 10 uM after 48 hrs by SRB assay; conditions: SK-MEL-28, 48 h, read-out: GI; summary of the method: as §1
M14 = assay: Growth inhibition of human M14 cells at 10 uM after 48 hrs by SRB assay; conditions: M14, 48 h, read-out: GI; summary of the method: as §1
LOX IMVI = assay: Growth inhibition of human LOXIMVI cells at 10 uM after 48 hrs by SRB assay; conditions: read-out: GI; summary of the method: as §1
Malme-3M = assay: Growth inhibition of human MALME-3M cells at 10 uM after 48 hrs by SRB assay; conditions: read-out: GI; summary of the method: as §1
SNB-19 = assay: Growth inhibition of human SNB19 cells at 10 uM after 48 hrs by SRB assay; conditions: SNB-19, 48 h, read-out: GI; summary of the method: as §2
SF-539 = assay: Growth inhibition of human SF539 cells at 10 uM after 48 hrs by SRB assay; conditions: SF-539, 48 h, read-out: GI; summary of the method: as §1
SF-268 = assay: Growth inhibition of human SF268 cells at 10 uM after 48 hrs by SRB assay; conditions: SF-268, 48 h, read-out: GI; summary of the method: as §1

Row | Structure (SMILES) | inhibition of growth at 10 µM (HCT-15) [%] | inhibition of growth at 10 µM (NCI-H522) [%] | inhibition of growth at 10 µM (NCI-H322M) [%] | inhibition of growth at 10 µM (NCI-H460) [%] | inhibition of growth at 10 µM (NCI-H23) [%] | inhibition of growth at 10 µM (HOP-92) [%] | inhibition of growth at 10 µM (HOP-62) [%] | inhibition of growth at 10 µM (SR) [%] | growth inhibition (GI) (MDA-MB-468) | inhibition of growth at 10 µM (BT-549) [%] | inhibition of growth at 10 µM (Hs-578T) [%] | inhibition of growth at 10 µM (MCF7) [%] | inhibition of growth at 10 µM (PC-3) [%] | inhibition of growth at 10 µM (DU-145) [%] | inhibition of growth at 10 µM (UO-31) [%] | inhibition of growth at 10 µM (RXF 393) [%] | inhibition of growth at 10 µM (SN12C) [%] | inhibition of growth at 10 µM (A498) [%] | inhibition of growth at 10 µM (ACHN) [%] | inhibition of growth at 10 µM (CAKI-1) [%] | further results
1 | O=c1c2cccc3c(Nc4ccccn4)ccc(c32)c2nc3ccccc3n12 | 40.8 | 43.4 | 25.5 | 47.3 | 34.5 | 45.1 | 32.2 | 29.8 | Active | < 20 | < 20 | 71.3 | 36 | < 20 | 53.5 | < 20 | 28.3 | < 20 | 23.9 | 48.2 | inhibition of growth at 10 µM (786-0): < 20%; inhibition of growth at 10 µM [1]: 25.4%; inhibition of growth at 10 µM (OVCAR-5): < 20%; inhibition of growth at 10 µM (OVCAR-4): 30.9%; inhibition of growth at 10 µM (IGROV-1): 43.4%; inhibition of growth at 10 µM (UACC-62): 35.7%; inhibition of growth at 10 µM (SK-MEL-5): 48.2%; inhibition of growth at 10 µM (SK-MEL-28): < 20%; inhibition of growth at 10 µM (M14): < 20%; inhibition of growth at 10 µM (LOX IMVI): 30.4%; inhibition of growth at 10 µM (Malme-3M): < 20%; inhibition of growth at 10 µM (SNB-19): < 20%; inhibition of growth at 10 µM (SF-539): < 20%; inhibition of growth at 10 µM (SF-268): < 20%
2 | O=c1c2cccc3c(NC4CCCCC4)ccc(c32)c2nc3ccccc3n12 | 25.2 | 38.5 | < 20 | 65.3 | 54 | 51.5 | < 20 | 98.9 | Active | < 20 | < 20 | 86.5 | 20.1 | < 20 | 58.6 | < 20 | < 20 | < 20 | 27.1 | 52.8 | inhibition of growth at 10 µM (786-0): < 20%; inhibition of growth at 10 µM [1]: < 20%; inhibition of growth at 10 µM (OVCAR-5): < 20%; inhibition of growth at 10 µM (OVCAR-4): < 20%; inhibition of growth at 10 µM (IGROV-1): 58.8%; inhibition of growth at 10 µM (UACC-62): < 20%; inhibition of growth at 10 µM (SK-MEL-5): 33.9%; inhibition of growth at 10 µM (SK-MEL-28): < 20%; inhibition of growth at 10 µM (M14): < 20%; inhibition of growth at 10 µM (LOX IMVI): 26.6%; inhibition of growth at 10 µM (Malme-3M): < 20%; inhibition of growth at 10 µM (SNB-19): < 20%; inhibition of growth at 10 µM (SF-539): < 20%; inhibition of growth at 10 µM (SF-268): < 20%
3 | O=c1c2cccc3c(Nc4c(F)cccc4F)ccc(c32)c2nc3ccccc3n12 | 24.5 | < 20 | < 20 | 27.3 | < 20 | 35.8 | < 20 | 78.5 | Active | < 20 | < 20 | 79.6 | < 20 | < 20 | 49.4 | < 20 | < 20 | < 20 | < 20 | 38 | inhibition of growth at 10 µM (786-0): < 20%; inhibition of growth at 10 µM [1]: < 20%; inhibition of growth at 10 µM (OVCAR-5): < 20%; inhibition of growth at 10 µM (OVCAR-4): < 20%; inhibition of growth at 10 µM (IGROV-1): 46.6%; inhibition of growth at 10 µM (UACC-62): < 20%; inhibition of growth at 10 µM (SK-MEL-5): < 20%; inhibition of growth at 10 µM (SK-MEL-28): < 20%; inhibition of growth at 10 µM (M14): < 20%; inhibition of growth at 10 µM (LOX IMVI): < 20%; inhibition of growth at 10 µM (Malme-3M): < 20%; inhibition of growth at 10 µM (SNB-19): < 20%; inhibition of growth at 10 µM (SF-539): < 20%; inhibition of growth at 10 µM (SF-268): < 20%
